The values below come from PMC6176901 (ChemMedChem, 2018).

Molecules are shown by their SMILES.

Series [1] concerns A549 (human lung adenocarcinoma). The experiment in a line: Cytotoxic MTS assay, A549. Conditions: A549, 72 h, read-out: Cytotoxic activity IC50, A549. The series is classed as cell-based. Summed up:
(§1)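 Human lines grown in DMEM/RPMI 1640 with 10% fetal calf serum; CEM-DNR and K562-TAX sublines selected in rising daunorubicin or paclitaxel. Seeded at 25000–35000 cells/mL in 384-well plates; DMSO solutions added at time zero; 72 h at 37 °C, 5% CO2. MTS added for 1–4 h; OD at 490 nm. Survival versus control wells; IC50 from dose-response curves. Technical duplicates, ≥3 biological replicates.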
(Tetrazolium dyes change colour on reduction, which living cells bring about.)

The test system of series [2] is CCRF-CEM (T-lymphoblastic leukemia). Nature of the series: Cytotoxic MTS assay, CCRF-CEM. The series is classed as cell-based. Conditions: Homo sapiens, 72 h, read-out: Cytotoxic activity IC50, CCRF-CEM. Summed up: as §1
The subject of series [3] is CEM-DNR (T-lymphoblastic leukemia, daunorubicin resistant). The experiment in a line: Cytotoxic MTS assay, CEM-DNR. The class given is cell-based. The following applies: Homo sapiens, 72 h, read-out: Cytotoxic activity IC50, CEM-DNR. In outline:
as §1

The test system of series [4] is K562 (acute myeloid leukemia). Nature of the series: Cytotoxic MTS assay, K562. The series is classed as cell-based. In outline: as §1
Series [5] relates to K562-TAX (acute myeloid leukemia, overexpressing the P-glycoprotein). Nature of the series: Cytotoxic MTS assay, K562-TAX. The class given is cell-based. Conditions: 72 h, read-out: Cytotoxic activity IC50, K562-TAX. Summed up:
as §1

Series [6] has as its system U2OS (Human Bone Osteosarcoma Epithelial Cells). Nature of the series: Cytotoxic MTS assay, U2OS. The following applies: 72 h, read-out: Cytotoxic activity IC50, U2OS. The class given is cell-based. In outline:
as §1

Another series in a line: Cytotoxic MTS assay, BJ. The class given is cell-based. Conditions: human, BJ cells (non-malignant fibroblasts). In outline:
as §1

Series [7] is described as follows: Cytotoxic MTS assay, MRC-5. The class given is cell-based. The following applies: human, MRC-5 cells (non-malignant lung fibroblasts). Summed up:
as §1

The subject of series [8] is cancer and non-malignant cell lines. Nature of the series: Cytotoxic MTS assay, statements over several cell lines. The class given is cell-based. The following applies: read-out: cytotoxicity, range over sensitive lines. Summed up:
as §1

The next series has as its target hERManI. Conditions: read-out: Ki for hERManI (in AspMan column); cited from earlier work.
For series [9] the following is noted: cited from earlier work.
The test system of series [10] is GMII (human Golgi α-mannosidase II). Conditions: ref 9a, cited from earlier work.
In series [11] the target is LMan (human lysosomal α-mannosidase). The following applies: read-out: LMan IC50 (in LManII column); ref 9a; cited from earlier work.

One may read the Ki as a dissociation constant, usually derived from enzyme kinetics or from competition with a known ligand.

For `O[C@H]1[C@H]2[C@H](O)CCCN2C[C@H]1O` [Compound 1, (1S,2R,8R,8aR)-trihydroxy-indolizidine], the IC50 in [1] was more than 200 µM; in series [2], 113 ± 12 µM; in [3], 132 ± 20 µM; in series [4] (Homo sapiens, K562, 72 h, read-out: Cytotoxic activity IC50, K562) it was more than 200 µM; in series [5] it was 137 ± 13 µM; in [6] it was more than 200 µM. Besides, the IC50 in series [8] lay within 110 to 140 µM. Besides, the “K562 inhibition, in words” value in series [4] (non-resistant K562) was “did not inhibit”. For the same compound, the IC50 at 72 h is more than 200 µM in “Cytotoxic MTS assay, BJ” and more than 200 µM in series [7]. Moreover, the Ki at hERManI is more than 10000 µM. For the same compound, in series [9], the “pKa ligand, Water pH=7, calculated by Sladek et al.” value was 7.8.
For the compound `OC[C@@H](O)[C@@H]1[C@H](O)[C@H](O)CN1Cc1ccccc1` [Compound 25], the “Selectivity index, LMan/GMII” value in series [10] is reported as 2.
With `OC[C@@H](O)[C@H]1NC[C@@H](O)[C@H]1O` [Compound 24, 1,4-dideoxy-1,4-imino-D-mannitol], the IC50 in [10] (read-out: GMII IC50 (in GMIIb column)) is 100 µM; in series [11], 13 µM. In series [9], the “pKa ligand, Water pH=7, calculated by Sladek et al.” value was 6.6.
